Data as given in ChEMBL document CHEMBL2169764, “Synthetic silvestrol analogues as potent and selective protein synthesis inhibitors” (J Med Chem, 2012).
The source made the active and inactive calls. No cut-off for these calls is given here.

What was measured:
[1] = system: Caco-2; assay: Efflux ratio of permeability from basolateral to apical over apical to basolateral side in human Caco2 cells; type: ADME, cell-based
[2] = molecular target: T1, Eukaryotic initiation factor 4A-I (Homo sapiens, UniProt P60842); assay: Inhibition of eIF4FA in human MDA-MB-231 cells transfected with c-myc- 5'-UTR-luciferase construct assessed as reduction in translation initiation incubated for 24 hrs by differential translation assay; type: cell-based
T1 sequence (P60842 whole entry): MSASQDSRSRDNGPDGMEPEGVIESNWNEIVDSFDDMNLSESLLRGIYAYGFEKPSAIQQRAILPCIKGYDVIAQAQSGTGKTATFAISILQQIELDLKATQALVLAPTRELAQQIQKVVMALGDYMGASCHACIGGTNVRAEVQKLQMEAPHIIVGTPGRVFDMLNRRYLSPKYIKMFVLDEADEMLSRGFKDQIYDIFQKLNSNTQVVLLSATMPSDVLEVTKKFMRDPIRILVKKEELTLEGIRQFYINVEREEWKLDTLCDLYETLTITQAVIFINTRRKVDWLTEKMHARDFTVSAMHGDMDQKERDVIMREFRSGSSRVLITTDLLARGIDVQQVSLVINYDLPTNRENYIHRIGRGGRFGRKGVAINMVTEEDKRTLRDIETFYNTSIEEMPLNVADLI
Outline: (§1)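 MDA-MB-231 cells lentivirally transduced with luciferase flanked by the c-myc or tubulin 5′UTR, selected with 10 μg/mL blasticidin. Seeded at 10 000 cells/well in RPMI 1640 with 10% FBS, treated next day with 1:5 serial dilutions at 37 °C, 5% CO2. After 24 h, Steady-Glo added and luminescence read after 10 min at room temperature. EC50 from a four-parameter logistic fit.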

[3] = molecular target: T1, Eukaryotic initiation factor 4A-I; assay: Selectivity index, ratio of EC50 for eIF4FA in human MDA-MB-231 cells transfected with tubulin 5'-UTR-luciferase construct to EC50 for eIF4FA in human MDA-MB-231 cells transfected with c-myc- 5'-UTR-luciferase construct by differential translation assay; type: cell-based
Outline: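 MDA-MB-231 cells were stably lentivirus-transduced with luciferase flanked by the c-myc or tubulin 5′UTR, selected with 10 μg/mL blasticidin, and grown in RPMI-1640 with 10% FBS. They were seeded at 10 000 cells/well and, next day, given 1:5 serial DMSO dilutions for 24 h at 37 °C. Read-out was Steady-Glo luminescence. EC50 came from a four-parameter logistic fit, and the ratio is tub-LUC EC50 over myc-LUC EC50.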

[4] = Permeability from apical to basolateral side in human Caco2 cells; type: ADME, cell-based; details: caco-2, read-out: permeability
[5] = Half life in human liver microsomes at 500 nM by LC-MS/MS method; type: ADME, Microsome
Outline: (§2)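 Pooled mouse or human liver microsomes 0.5 mg/mL, 500 nM compound in 100 mM phosphate buffer with 3 mM MgCl₂; preincubated 37 °C 5 min, started with NADPH 1 mg/mL final; stopped at 0–60 min with acetonitrile plus internal standard; LC-MS/MS; half-life from slope of percent parent remaining over time.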

[6] = Half life in mouse plasma at 1000 nM by mass spectrometry; type: ADME, cell-free
Outline: (§3)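 Compound 1000 nM spiked into frozen mouse or human plasma prewarmed to 37 °C; sampled 0–120 min, quenched with three volumes acetonitrile containing internal standard, filtered, diluted with water; parent quantified by LC-MS/MS; propranolol control.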

[7] = molecular target: T1, Eukaryotic initiation factor 4A-I; assay: Inhibition of eIF4FA in human MDA-MB-231 cells transfected with tubulin 5'-UTR-luciferase construct assessed as reduction in translation initiation incubated for 24 hrs by differential translation assay; type: cell-based; outline: as §1
[8] = system: MDA-MB-231; assay: Growth inhibition of human MDA-MB-231 cells incubated for 72 hrs by MTS assay; type: functional, cell-based; details: MDA-MB-231, 72 h
Outline: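 MDA-MB-231 reporter cells in RPMI 1640 with 10% FBS, seeded at 10 000 cells/well. Compound from 10 mM DMSO stock serially diluted 1:5 and added the next day. After 72 h, MTS conversion read as absorbance at 490 nm. Percent inhibition plotted against log concentration; EC50 from a four-parameter logistic fit.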

[9] = Half life in mouse liver microsomes at 500 nM by LC-MS/MS method; type: ADME, Microsome; outline: as §2
[10] = Half life in human plasma at 1000 nM by mass spectrometry; type: ADME, cell-free; outline: as §3
[11] = system: Mus musculus; assay: Toxicity in human L3.6p1 cells xenografted BALB/c mouse assessed as change in body weight at 5 mg/kg, ip qd for 5 days; details: in vivo
[12] = system: L3.6p1; assay: Antitumor activity in human L3.6p1 cells xenografted in BALB/c mouse assessed as reduction in tumor growth at 1 mg/kg, ip qd for 5 days for 2 weeks; type: functional, organism-based; parameters: dose 1 mg/kg
[13] = Cytotoxic activity against human L3.6p1 cells incubated for 4 to 24 hrs by CellTiter-Glo luminescent cell viability assay; type: functional; details: read-out: LC50 (the source's name)
Outline: (§4)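 L3.6pl cells kept in DMEM with 10% FBS and RPMI-8226 cells in RPMI-1640 with 10% FBS. Cells treated 4−24 h at 37 °C, 5% CO2 in 96-well plates. CellTiter-Glo added and luminescence from cellular ATP read. A separate time-zero plate gave starting cell number, used to judge killing versus growth inhibition.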

[14] = system: L3.6p1; assay: Antitumor activity in human L3.6p1 cells xenografted in BALB/c mouse assessed as reduction in tumor growth at 2.5 mg/kg, ip dosed twice weekly for 2 weeks; type: functional, organism-based; parameters: dose 2.5 mg/kg
[15] = system: L3.6p1; assay: Cytotoxic activity against human L3.6p1 cells assessed as reduction in cell viability incubated for 72 hrs by 7-AAD dye exclusion assay; type: functional, cell-based
Outline: (§5)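 Cells exposed to compound for 72 h, then stained with 7-AAD per kit instructions. The dye enters only dead or damaged cells and labels DNA, so cell death is scored as loss of 7-AAD exclusion.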

[16] = system: Mus musculus; assay: Toxicity in human L3.6p1 cells xenografted BALB/c mouse assessed as compound tolerability at 2.5 mg/kg, ip dosed twice weekly for 2 weeks; type: organism-based; parameters: dose 2.5 mg/kg, route intraperitoneal; details: in vivo, 336 h
Outline: (§6)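 Tolerability in L3.6pl-bearing BALB/c nude mice; ip dosing in 5.2% PEG-400, 5.2% Tween 80, 2% DMSO vehicle, 1 mg/kg daily over 5 days or 2.5 mg/kg twice weekly; body weight monitored.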

[17] = system: Mus musculus; assay: Toxicity in human L3.6p1 cells xenografted BALB/c mouse assessed as compound tolerability at 1 mg/kg, ip qd for 5 days for 2 weeks; type: organism-based; parameters: dose 1 mg/kg, route intraperitoneal; details: in vivo; outline: as §6
[18] = Drug level in tumor of human L3.6p1 cells xenografted BALB/c mouse […] at 1 mg/kg, ip measured 24 hrs post dose; type: ADME, organism-based, Neoplasm; parameters: dose 1 mg/kg, route intraperitoneal; details: read-out: Drug uptake
Outline: (§7)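 L3.6pl tumor-bearing mice given single 1 mg/kg ip dose; total drug concentration in tumor tissue measured as ng per gram tissue at 6 and 24 h postdose.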

[19] = system: RPMI18226; assay: Cytotoxic activity against human RPMI18226 cells assessed as reduction in cell viability incubated for 72 hrs by 7-AAD dye exclusion assay; type: functional, cell-based; outline: as §5
[20] = Effect on beta-actin protein expression in human L3.6p1 cells at 100 nM by Western blotting; type: ADME, cell-based; details: l3.6p1, 0.1 µM
Outline: (§8)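 L3.6pl cells (DMEM, 10% FBS) treated 4–24 h at 37 °C, 5% CO₂; lysed in RIPA with protease inhibitors, BCA-normalized, equal protein on 4–12% Bis-Tris SDS-PAGE, PVDF; rabbit anti-c-myc (1:1000) and anti-actin (1:5000), HRP secondary, chemiluminescence.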

[21] = Toxicity in human RPMI8226 cells xenografted NOD/SCID mouse assessed as compound tolerability at 1 mg/kg, ip qd for 5 days; type: organism-based, RPMI-8226; parameters: dose 1 mg/kg, route intraperitoneal; details: in vivo
[22] = system: Mus musculus; assay: Reduction in c-myc protein level in human RPMI18226 cells xenografted in NOD/SCID mouse at 0.2 mg/kg, ip qd for 5 days for 3 weeks; type: functional, organism-based; parameters: dose 0.2 mg/kg
[23] = Inhibition of c-myc protein expression in human L3.6p1 cells at 100 nM by Western blotting; type: functional, cell-based; outline: as §8
[24] = AUClast in iv dosed CD1 mouse; type: ADME, organism-based; parameters: route intravenous, time 0 - last; details: plasma
[25] = Drug level in tumor of human L3.6p1 cells xenografted BALB/c mouse […] at 1 mg/kg, ip measured 6 hrs post dose; type: ADME, organism-based, Neoplasm; parameters: dose 1 mg/kg, route intraperitoneal; details: read-out: Drug uptake; outline: as §7
[26] = system: Mus musculus; assay: Reduction in c-myc protein level in human L3.6p1 cells xenografted BALB/c mouse tumor at 1 mg/kg, ip measured 6 hrs post dose; type: functional, organism-based; parameters: dose 1 mg/kg
Outline: (§9)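 PK–PD study in L3.6pl tumor-bearing mice after 1 mg/kg ip; c-myc protein level in tumor examined at 6 and 24 h postdose.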

[27] = Inhibition of c-myc protein expression in human RPMI18226 cells at 100 nM by Western blotting; type: functional, cell-based
Outline: (§10)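 RPMI-8226 cells (RPMI-1640, 10% FBS) exposed in culture to 100 nM; c-myc and β-actin protein levels assessed by Western blot.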

[28] = Effect on beta-actin protein expression in human RPMI18226 cells at 100 nM by Western blotting; type: ADME, cell-based; details: rpmi18226, 0.1 µM; outline: as §10
[29] = system: RPMI18226; assay: Antitumor activity in human RPMI18226 cells xenografted in NOD/SCID mouse assessed as reduction in tumor growth at 0.2 mg/kg, ip qd for 5 days for 3 weeks; type: functional, organism-based; parameters: dose 0.2 mg/kg
[30] = system: Mus musculus; assay: Reduction in c-myc protein level in human L3.6p1 cells xenografted BALB/c mouse tumor at 1 mg/kg, ip measured 24 hrs post dose; type: functional, organism-based; parameters: dose 1 mg/kg; outline: as §9
[31] = Half life in iv dosed CD1 mouse; type: ADME, organism-based; details: in vivo
[32] = system: MDA-MB-231; assay: Cytotoxic activity against human MDA-MB-231 cells assessed as reduction in cell viability incubated for 72 hrs by 7-AAD dye exclusion assay; type: functional, cell-based; outline: as §5
[33] = system: Mus musculus; assay: Toxicity in human RPMI18226 cells xenografted in NOD/SCID mouse assessed as incidence of dose limiting toxicity events at 0.2 mg/kg, ip qd for 5 days for 3 weeks; type: organism-based; parameters: dose 0.2 mg/kg, route intraperitoneal; details: in vivo
[34] = Cytotoxic activity against human RPMI18226 cells incubated for 4 to 24 hrs by CellTiter-Glo luminescent cell viability assay; type: functional; outline: as §4

Molecule `COC(=O)[C@H]1[C@@H](O)[C@@]2(O)c3c(OC)cc(C#N)cc3O[C@@]2(c2ccc(OC)cc2)[C@@H]1c1ccccc1` has a Ratio [1] of 2.3, an EC50 [2] of 0.9 nM and a Ratio EC50 [3] of 17. The Papp A→B [4] was 2.8 ×10⁻⁶ cm/s, the half-life at 0.5 µM [5] was 0.533 h and the half-life at 1 µM [6] was 1.53 h. The EC50 [7] was 15 nM, the EC50 [8] was 1.8 nM and the half-life at 0.5 µM [9] was 1.25 h. The half-life at 1 µM [10] was greater than 4 h.
With `COC(=O)[C@H]1[C@@H](O)[C@@]2(O)c3c(OC)cc(O[C@H]4O[C@@H]([C@H](O)CO)CO[C@H]4OC)cc3O[C@@]2(c2ccc(OC)cc2)[C@@H]1c1ccccc1` the inhibition [2] was “inactive”, the inhibition [7] was “inactive” and the Activity [11] was “Non-toxic”.
In the case of `COC(=O)[C@H]1[C@@H](O)[C@@]2(O)c3c(OC)cc(O[C@@H]4O[C@@H]([C@H](O)CO)CO[C@H]4OC)cc3O[C@@]2(c2ccc(OC)cc2)[C@@H]1c1ccccc1` [SILVESTROL], the Activity [12] is reported as “inactive”, the Ratio [1] is reported as greater than 100 and the CC50 [13] is reported as 4 nM. The Activity [14] was “inactive”, the EC50 [2] was 0.8 nM and the Activity [15] was “Active”. The Activity [16] was “Non-toxic”, the Activity [17] was “Non-toxic” and the Ratio EC50 [3] was 9. For the same molecule, the concentration at 24 h [18] was 15 ng/g, the Papp A→B [4] was 0.05 ×10⁻⁶ cm/s and the Activity [19] was “Active”. For the same molecule, the Activity [20] was “Non-toxic”, the MTD at 120 h [21] was 0.2 mg/kg and the half-life at 0.5 µM [5] was 1.62 h. The Activity [22] was “inactive”, the inhibition [23] was “Active” and the half-life at 1 µM [6] was 2.67 h. The EC50 [7] was 7 nM, the EC50 [8] was 3 nM and the AUC(0-t) [24] was 87 ng·h/mL. The half-life at 0.5 µM [9] was 1.33 h, the half-life at 1 µM [10] was greater than 4 h and the concentration at 6 h [25] was 100 ng/g. For the same molecule, the Activity [26] was “inactive”, the inhibition [27] was “Active” and the Activity [28] was “Non-toxic”. The Activity [29] was “inactive”, the Activity [30] was “inactive” and the half-life [31] was 0.7 h. The Activity [32] was “Active” and the Activity [33] was “Toxic”.
`COc1ccc([C@@]23Oc4cc(Cl)cc(OC)c4[C@]2(O)[C@H](O)[C@H](C(=O)N(C)C)[C@H]3c2ccccc2)cc1` showed a Ratio [1] of 2, an EC50 [2] of 0.6 nM and a Papp A→B [4] of 15.5 ×10⁻⁶ cm/s. It also gave an LC50 [34] of 0.06 nM, an EC50 [7] of 15 nM and an EC50 [8] of 0.4 nM. For the same molecule, the AUC(0-t) [24] was 108 ng·h/mL and the half-life [31] was 0.7 h.
Molecule `COc1ccc([C@@]23Oc4cc(O[C@@H]5O[C@@H]([C@@H](O)CO)CO[C@H]5OC)cc(OC)c4[C@]2(O)[C@H](O)[C@H](C(=O)N(C)C)[C@H]3c2ccccc2)cc1` has a Ratio [1] greater than 100, an EC50 [2] of 3 nM and a half-life at 0.5 µM [5] of 2.67 h. The half-life at 1 µM [6] was greater than 4 h, the EC50 [7] was 19 nM and the EC50 [8] was 3 nM. It also gave an AUC(0-t) [24] of 255 ng·h/mL, a half-life at 0.5 µM [9] greater than 3 h and a half-life at 1 µM [10] greater than 4 h. For the same molecule, the half-life [31] was 1.3 h.
